Measurements reported in ChEMBL document CHEMBL1130229, “Synthesis and antimalarial activity in vitro and in vivo of a new ferrocene-chloroquine analogue” (J Med Chem, 1997).

How the values were obtained:
Plasmodium falciparum [1] = experiment: In vitro antimalarial activity against Plasmodium falciparum FG4; format: functional, organism-based
How it was run: (§1)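 Young trophozoite-stage P. falciparum cultures were exposed to drug at 0.001–10 μg/mL for 48 h, in triplicate. [³H]hypoxanthine uptake by schizonts was measured by scintillation counting, with drug-free cultures as controls. IC50 was taken from the regression line through mean dpm between maximum and minimum values, and given as mean and SD over n experiments.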

Plasmodium falciparum [2] = experiment: In vitro antimalarial activity against Plasmodium falciparum FCM6; format: functional, organism-based; how it was run: as §1
[3] = Compound was tested antimalarial activity in mice (Mus musculus), infected with Plasmodium berghei N., activity is expressed as the mortality rate at a concentration of 10 mg/kg. in experiment 1; 0 out of 5; format: ADME, organism-based; design: dose 10 mg/kg; settings: in vivo
Plasmodium falciparum [4] = experiment: In vitro antimalarial activity against Plasmodium falciparum SGE2; format: functional, organism-based; how it was run: as §1
Plasmodium falciparum [5] = experiment: In vitro antimalarial activity against Plasmodium falciparum FG2 parasite; format: functional, organism-based; how it was run: as §1
[6] = Compound was tested antimalarial activity in mice (Mus musculus), infected with Plasmodium berghei N., activity is expressed as the mortality rate at a concentration of 1 mg/kg. in experiment 1; 5 out of 5; format: ADME, organism-based; design: dose 1 mg/kg; settings: in vivo
Plasmodium falciparum [7] = experiment: In vitro antimalarial activity against Plasmodium falciparum FG3; format: functional, organism-based; how it was run: as §1
Plasmodium falciparum [8] = experiment: In vitro antimalarial activity against Plasmodium falciparum FG1; format: functional, organism-based; how it was run: as §1
Plasmodium falciparum [9] = experiment: In vitro antimalarial activity against Plasmodium falciparum FCM17 parasite; format: functional, organism-based; how it was run: as §1
Mus musculus [10] = experiment: Compound was tested for the antimalarial activity in mice (Mus musculus), infected with Plasmodium yoelii NS., activity is expressed as the percent of parasitaemia observed in mice (Mus musculus) at end of 4-day test at a concentration of 10 mg/kg in experiment 1; format: functional, organism-based; design: dose 10 mg/kg
How it was run: (§2)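 4-day suppressive test in female Swiss mice (25 g), infected at day 0 with 10⁷ parasitized RBC from a donor at 20–30% parasitemia. Drug given subcutaneously in PBS once daily, days 0–3; dose in chloroquine base equivalents. Controls received PBS. Parasitemia was counted on 1000 RBC in Giemsa-stained thin films at day 4 and expressed as percent of control-mouse parasitemia.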

Mus musculus [11] = experiment: Compound was tested for the antimalarial activity in mice (Mus musculus), infected with Plasmodium yoelii NS., activity is expressed as the percent of parasitaemia observed in mice (Mus musculus) at end of 4-day test at a concentration of 1 mg/kg in experiment 2; format: functional, organism-based; design: dose 1 mg/kg; how it was run: as §2
Mus musculus [12] = experiment: Compound was tested for the antimalarial activity in mice (Mus musculus), infected with Plasmodium berghei N., activity is expressed as the percent of parasitaemia observed in mice (Mus musculus) at end of 4-day test at a concentration of 10 mg/kg in experiment 1; format: functional, organism-based; design: dose 10 mg/kg; how it was run: as §2
Mus musculus [13] = experiment: Compound was tested for the antimalarial activity in mice (Mus musculus), infected with Plasmodium yoelii NS., activity is expressed as the percent of parasitaemia observed in mice (Mus musculus) at end of 4-day test at a concentration of 1 mg/kg in experiment 1; format: functional, organism-based; design: dose 1 mg/kg; how it was run: as §2
Mus musculus [14] = experiment: Compound was tested for the antimalarial activity in mice (Mus musculus), infected with Plasmodium yoelii NS., activity is expressed as the percent of parasitaemia observed in mice (Mus musculus) at end of 4-day test at a concentration of 10 mg/kg in experiment 2; format: functional, organism-based; design: dose 10 mg/kg; how it was run: as §2
Mus musculus [15] = experiment: Compound was tested for the antimalarial activity in mice (Mus musculus), infected with Plasmodium berghei N., activity is expressed as the percent of parasitaemia observed in mice (Mus musculus) at end of 4-day test at a concentration of 1 mg/kg in experiment 2; format: functional, organism-based; design: dose 1 mg/kg; how it was run: as §2
Mus musculus [16] = experiment: Compound was tested for the antimalarial activity in mice (Mus musculus), infected with Plasmodium berghei N., activity is expressed as the percent of parasitaemia observed in mice (Mus musculus) at end of 4 day test at a concentration of 1 mg/kg in experiment 1; format: functional, organism-based; design: dose 1 mg/kg; how it was run: as §2
Mus musculus [17] = experiment: Compound was tested for the antimalarial activity in mice (Mus musculus), infected with Plasmodium berghei N., activity is expressed as the percent of parasitaemia observed in mice (Mus musculus) at end of 4 day test at a concentration of 10 mg/kg in experiment 2; format: functional, organism-based; design: dose 10 mg/kg; how it was run: as §2
Mus musculus [18] = experiment: Antimalarial activity in mice (Mus musculus), infected with Plasmodium yoelii NS. activity is expressed as the percent of parasitaemia observed in mice (Mus musculus) at end of 4-day test at a concentration of 1 mg/kg in experiment 1; format: functional; how it was run: as §2
Mus musculus [19] = experiment: Antimalarial activity in mice (Mus musculus), infected with Plasmodium berghei N. activity is expressed as the percent of parasitaemia observed in mice (Mus musculus) at end of 4-day test at a concentration of 1 mg/kg in experiment 2; format: functional; how it was run: as §2
Mus musculus [20] = experiment: Antimalarial activity in mice (Mus musculus), infected with Plasmodium yoelii NS., activity is expressed as the percent of parasitaemia observed in mice (Mus musculus) at end of 4 day test at a concentration of 1 mg/kg in experiment 2; format: functional; how it was run: as §2
Mus musculus [21] = experiment: Antimalarial activity in mice (Mus musculus), infected with Plasmodium berghei N. activity is expressed as the percent of parasitaemia observed in mice (Mus musculus) at end of 4-day test at a concentration of 10 mg/kg in experiment 2; format: functional; how it was run: as §2
Mus musculus [22] = experiment: Antimalarial activity in mice (Mus musculus), infected with Plasmodium yoelii NS., activity is expressed as the percent of parasitaemia observed in mice (Mus musculus) at end of 4-day test at a concentration of 10 mg/kg in experiment 1; format: functional; how it was run: as §2
Mus musculus [23] = experiment: Antimalarial activity in mice (Mus musculus), infected with Plasmodium berghei N. activity is expressed as the percent of parasitaemia observed in mice (Mus musculus) at end of 4-day test at a concentration of 10 mg/kg in experiment 1; format: functional; how it was run: as §2
Mus musculus [24] = experiment: Antimalarial activity in mice (Mus musculus), infected with Plasmodium yoelii NS. activity is expressed as the percent of parasitaemia observed in mice (Mus musculus) at end of 4-day test at a concentration of 10 mg/kg in experiment 2; format: functional; how it was run: as §2
Mus musculus [25] = experiment: Antimalarial activity in mice (Mus musculus), infected with Plasmodium berghei N. activity is expressed as the percent of parasitaemia observed in mice (Mus musculus) at end of 4-day test at a concentration of 1 mg/kg in experiment 1; format: functional; how it was run: as §2

7-Chloro-4-[[[2-[(N,N-methyl amino)]ferrocenyl]methyl]amino]quinoline; bis-(2,3-Dihydroxy-succinic acid) [listing 1 of 2 here]
IC50 (Plasmodium falciparum [1]): 0.057 µg/mL
IC50 (Plasmodium falciparum [2]): 0.061 µg/mL
Mortality [3]: 0
IC50 (Plasmodium falciparum [4]): 0.16 µg/mL
IC50 (Plasmodium falciparum [5]): 0.059 µg/mL
Mortality [6]: 5
IC50 (Plasmodium falciparum [7]): 0.095 µg/mL
IC50 (Plasmodium falciparum [8]): 0.067 µg/mL
IC50 (Plasmodium falciparum [9]): 0.177 µg/mL

7-Chloro-4-[[[2-[(N,N-methyl amino)]ferrocenyl]methyl]amino]quinoline; bis-(2,3-Dihydroxy-succinic acid) [listing 2 of 2 here]
Parasitemia (Mus musculus [10]): 0.3%
Parasitemia (Mus musculus [11]): 109%
Parasitemia (Mus musculus [12]): 0%
Parasitemia (Mus musculus [13]): 125%
Parasitemia (Mus musculus [14]): 0%
Parasitemia (Mus musculus [15]): 75.8%
Parasitemia (Mus musculus [16]): 75.5%
Parasitemia (Mus musculus [17]): 0%

CCN(CC)CCCC(C)Nc1ccnc2cc(Cl)ccc12 (stereo not given) [CHLOROQUINE]
Parasitemia (Mus musculus [18]): 64.7%
Parasitemia (Mus musculus [19]): 60.1%
Parasitemia (Mus musculus [20]): 76.6%
Parasitemia (Mus musculus [21]): 0.59%
Parasitemia (Mus musculus [22]): 0%
Parasitemia (Mus musculus [23]): 2.08%
Parasitemia (Mus musculus [24]): 0%
Parasitemia (Mus musculus [25]): 69.2%
